# Measured values of several laboratories.
# FLT3 K663Q: Receptor-type tyrosine-protein kinase FLT3 (FLT3, Homo sapiens, UniProt P36888, K663Q)
# FLT3: Receptor-type tyrosine-protein kinase FLT3 (FLT3, Homo sapiens, UniProt P36888)
# FLT3 D835Y: Receptor-type tyrosine-protein kinase FLT3 (FLT3, Homo sapiens, UniProt P36888, D835Y)
# FLT3 N841I: Receptor-type tyrosine-protein kinase FLT3 (FLT3, Homo sapiens, UniProt P36888, N841I)
Compound,target,effect on,mode,technique,tested at,measurement,value
CCCCC(=O)Nc1ccc(-c2ccc3ncn(CCC)c(=O)c3c2)cn1,FLT3 K663Q,binding,,competition with immobilised ligand,0.5 µM,remaining binding,96%
Cc1n[nH]c2ccc3nc(-c4ccc(C(=O)NCCN(C)C)cc4F)c4c(c3c12)CCCC4,FLT3,enzyme activity,inhibitor,radiometric,0.5 µM,remaining activity,22%
COc1ccc2[nH]c3c4[nH]c5ccc(OC)cc5c4c4c(c3c2c1)C(=O)NC4=O,FLT3 D835Y,binding,,,1 µM,remaining binding,16%
O=C1C=C(Nc2ccc(OCc3cn(Cc4ccc(Cl)c(Cl)c4)nn3)cc2)C(=O)c2ccccc21,FLT3,enzyme activity,inhibitor,radiometric,10 µM,inhibition,-21%
Cc1ccc(NC(=O)c2ccnc(C(F)(F)F)c2)cc1-c1cc(OCCO)nc(N2CCOCC2)c1,FLT3 N841I,binding,,,1 µM,remaining binding,82%
C=CC(=O)N1CCC([C@@H]2CCNc3c(C(N)=O)c(-c4ccc(Oc5ccccc5)cc4)nn32)CC1,FLT3 D835Y,enzyme activity,inhibitor,,1 µM,inhibition,81%
C#Cc1cc(-c2cc(Nc3nc(N[C@@H](C)c4ccc(F)cn4)ncc3Cl)n[nH]2)ccc1C=O,FLT3,enzyme activity,inhibitor,,0.2 µM,inhibition,98.8%
Cc1cc(S(=O)(=O)N[C@H]2CC[C@H](CN3CCN(c4ccc(C5CCC(=O)NC5=O)cc4F)CC3)CC2)ccc1Nc1ncc(C(F)(F)F)c(N2CCC[C@](C)(O)C2)n1 (some centres unmarked),FLT3 N841I,binding,,competition with immobilised ligand,1 µM,remaining binding,47%
COc1ccc2oc(-c3ccc4nc(N)oc4c3)c/c(=N\c3ccccc3NC(=O)CCN)c2c1,FLT3,binding,,,1 µM,remaining binding,108%
C[C@H]1CC[C@H](n2c3cnccc3c3cnc(Nc4ccc5c(n4)CCN(C(=O)CO)C5)nc32)CC1,FLT3 N841I,cell-free assay,,,1 µM,remaining signal,0%
CNS(=O)(=O)c1ccc(Nc2ncc(C(F)(F)F)c(N3CCC[C@](C)(O)C3)n2)c(C)c1,FLT3 N841I,binding,,competition with immobilised ligand,1 µM,remaining binding,70%
CC#CC(=O)N1CCC[C@H]1c1nc(-c2ccc(C(=O)Nc3ccccn3)cc2)c2c(N)nccn12,FLT3 N841I,enzyme activity,inhibitor,,1 µM,inhibition,18%
CN1CCN(C(=O)c2ccc(NC(=O)Nc3ccc(N(C)c4ccnc(Nc5ccc(CS(C)(=O)=O)cc5)n4)cc3)cc2)CC1,FLT3 K663Q,binding,,,1 µM,remaining binding,0%
C1=C/COCc2cc(ccc2OCCN2CCCC2)Nc2nccc(n2)-c2cccc(c2)COC/1,FLT3 K663Q,binding,,,0.1 µM,remaining binding,11%
